For assay [1], the target named is 5-hydroxytryptamine receptor 7 (Homo sapiens, UniProt P34969). Put plainly: Compound was evaluated for its ability to displace [3H]5-CT binding from cloned human 5-hydroxytryptamine 7 receptor expressed in COS-7 cells. It is filed as cell-based. The procedure, abridged: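 Radioligand displacement of [³H]5-CT from cloned human 5-HT7 receptor expressed in COS-7 cells. Values reported as pKi, each the mean of at least two determinations, each within 0.2 log unit of the mean.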
5-hydroxytryptamine receptor 7, sequence (P34969 whole entry): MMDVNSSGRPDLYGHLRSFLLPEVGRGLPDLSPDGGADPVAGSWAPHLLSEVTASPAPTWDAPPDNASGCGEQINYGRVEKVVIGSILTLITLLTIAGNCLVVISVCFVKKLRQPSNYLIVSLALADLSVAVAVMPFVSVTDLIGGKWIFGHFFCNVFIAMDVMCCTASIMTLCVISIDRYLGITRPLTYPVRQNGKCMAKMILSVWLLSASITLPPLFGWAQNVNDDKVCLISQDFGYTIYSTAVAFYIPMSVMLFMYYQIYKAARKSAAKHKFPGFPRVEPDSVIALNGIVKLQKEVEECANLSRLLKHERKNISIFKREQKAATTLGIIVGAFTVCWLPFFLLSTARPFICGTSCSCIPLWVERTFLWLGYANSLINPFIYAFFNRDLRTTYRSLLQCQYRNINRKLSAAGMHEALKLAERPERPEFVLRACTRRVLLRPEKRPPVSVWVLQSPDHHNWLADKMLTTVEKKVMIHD

Assay [2] deals with Serotonin 2 (5-HT2) receptor (Rattus norvegicus, UniProt P30994+P08909+P14842). Put plainly: Compound was evaluated for its ability to displace [3H]ketanserin binding from […] rat cerebral cortex membranes 5-hydroxytryptamine 2 receptor. Type of assay: tissue-based. In a few lines: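 Displacement of [³H]ketanserin from 5-HT2 sites in rat cerebral cortex membranes. Values reported as pKi, each the mean of at least two determinations, each within 0.2 log unit of the mean.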

For the next assay, the target named is D(2) dopamine receptor (Rattus norvegicus, UniProt P61169). Put plainly: Compound was evaluated for its ability to displace [3H]spiperone binding from Dopamine receptor D2 in rat striatum. In a few lines: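 Dopamine D2 binding was run in rat striatum with [3H]spiperone as radioligand. Values are pKi, mean of at least two determinations, each within 0.2 log unit of the mean.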
D(2) dopamine receptor, sequence (P61169 whole entry): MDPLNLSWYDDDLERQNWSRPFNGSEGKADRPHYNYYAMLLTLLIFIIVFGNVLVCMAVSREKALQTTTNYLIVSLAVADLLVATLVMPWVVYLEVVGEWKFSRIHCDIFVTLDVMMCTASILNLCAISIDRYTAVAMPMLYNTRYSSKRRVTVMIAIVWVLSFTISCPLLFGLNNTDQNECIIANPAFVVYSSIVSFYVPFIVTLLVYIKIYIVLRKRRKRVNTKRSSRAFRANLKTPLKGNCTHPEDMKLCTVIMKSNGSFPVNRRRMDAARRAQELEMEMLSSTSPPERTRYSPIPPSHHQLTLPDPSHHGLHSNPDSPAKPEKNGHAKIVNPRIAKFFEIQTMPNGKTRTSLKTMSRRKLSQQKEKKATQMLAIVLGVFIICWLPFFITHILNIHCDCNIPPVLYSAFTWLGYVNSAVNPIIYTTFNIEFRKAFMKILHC

The target of assay [3] is 5-hydroxytryptamine receptor 4 (Cavia porcellus, UniProt O70528). Put plainly: Compound was evaluated for its ability to displace [3H]GR-113808 binding from 5-hydroxytryptamine 4 receptor in guinea pig striatum. The procedure, abridged:
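Competition binding in guinea-pig striatum using [3H]GR-113808 at 5-HT4 sites. pKi is the mean of at least two determinations, each within 0.2 log unit of the mean.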

Assay [4] deals with 5-hydroxytryptamine receptor 6 (Homo sapiens, UniProt P50406). Put plainly: Compound was evaluated for its ability to displace [3H]LSD binding from human recombinant 5-hydroxytryptamine 6 receptor. The procedure, abridged:
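Displacement of [3H]LSD from human recombinant 5-HT6 receptor expressed in mammalian cells. pKi is the mean of at least two determinations, each lying within 0.2 log unit of the mean.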

Assay [5] addresses T1, 5-hydroxytryptamine receptor 1A (Homo sapiens, UniProt P08908).
T1 sequence (P08908 whole entry): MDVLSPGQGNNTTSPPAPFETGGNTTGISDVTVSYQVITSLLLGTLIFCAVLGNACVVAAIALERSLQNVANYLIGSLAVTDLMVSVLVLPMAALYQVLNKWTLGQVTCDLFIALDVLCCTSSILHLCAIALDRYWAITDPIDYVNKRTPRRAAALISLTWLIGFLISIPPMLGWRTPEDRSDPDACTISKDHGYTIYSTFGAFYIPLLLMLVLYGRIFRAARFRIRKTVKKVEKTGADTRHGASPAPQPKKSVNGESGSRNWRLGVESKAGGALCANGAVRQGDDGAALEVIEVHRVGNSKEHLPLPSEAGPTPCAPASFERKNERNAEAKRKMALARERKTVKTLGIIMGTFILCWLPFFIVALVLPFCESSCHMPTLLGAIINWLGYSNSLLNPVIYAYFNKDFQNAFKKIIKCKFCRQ
Put plainly: Compound was evaluated for its ability to displace [3H]8-OH-DPAT binding from human 5-hydroxytryptamine 1A receptor in mammalian cells. Type of assay: cell-based. In a few lines:
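Radioligand displacement at human recombinant 5-HT1A receptor expressed in mammalian cells, labelled with [3H]8-OH-DPAT. Affinity reported as pKi, mean of at least two determinations, each within 0.2 log unit of the mean.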

5-hydroxytryptamine receptor 4, sequence (O70528 whole entry): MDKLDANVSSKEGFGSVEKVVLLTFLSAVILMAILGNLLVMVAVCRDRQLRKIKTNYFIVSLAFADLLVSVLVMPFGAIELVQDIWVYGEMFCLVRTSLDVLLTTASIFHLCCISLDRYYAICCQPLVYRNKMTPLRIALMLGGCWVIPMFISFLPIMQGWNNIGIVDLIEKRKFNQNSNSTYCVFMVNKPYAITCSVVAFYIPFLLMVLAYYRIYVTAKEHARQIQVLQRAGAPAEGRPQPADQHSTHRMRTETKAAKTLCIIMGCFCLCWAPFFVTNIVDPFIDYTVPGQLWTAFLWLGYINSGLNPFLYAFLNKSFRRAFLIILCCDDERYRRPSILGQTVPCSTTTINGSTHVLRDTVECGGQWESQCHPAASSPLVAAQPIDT
5-hydroxytryptamine receptor 6, sequence (P50406 whole entry): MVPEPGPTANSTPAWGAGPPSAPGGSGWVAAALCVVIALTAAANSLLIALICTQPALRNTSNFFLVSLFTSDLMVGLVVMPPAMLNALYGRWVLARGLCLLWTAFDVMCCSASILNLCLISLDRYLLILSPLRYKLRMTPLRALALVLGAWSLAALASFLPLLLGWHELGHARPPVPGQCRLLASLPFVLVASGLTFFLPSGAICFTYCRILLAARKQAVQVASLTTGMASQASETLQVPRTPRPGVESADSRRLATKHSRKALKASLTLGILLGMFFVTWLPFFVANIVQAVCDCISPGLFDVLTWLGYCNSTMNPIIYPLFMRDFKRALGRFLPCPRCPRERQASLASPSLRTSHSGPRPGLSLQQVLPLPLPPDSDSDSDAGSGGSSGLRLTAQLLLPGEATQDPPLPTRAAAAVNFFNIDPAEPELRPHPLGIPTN

Broadly, the Ki is the equilibrium dissociation constant of an inhibitor or competing ligand from its target. Regarding `O=C1Nc2cccc3c2C1(CCCCN1CCN(c2ccccc2)CC1)CCC3` (stereo not given), the affinity in assay [1] corresponds to a Ki of 3.31 nM. For the same compound, the “Log Ki” value in assay [2] is on record as -7.37.

Consider `COc1ccccc1N1CCN(CCCCC23CCCc4cccc(c42)NC3=O)CC1` (stereo not given), for which affinity in assay [1] was put at a Ki of 5.13 nM. Besides, in assay [2], the “Log Ki” value is recorded as -6.95.

Turning to `O=C1Nc2cccc3c2C1(CCCN1CCN(c2ccccc2)CC1)CCC3` (stereo not given), the affinity in assay [1], expressed as Ki, was 5.25 nM. Also, the “Log Ki” value in assay [2] is reported as -7.79.

`O=C1Nc2cccc3c2C1(CCN1CCN(c2ccccc2)CC1)CCC3` (stereo not given) gave a Ki in assay [1] of 102 nM. The “Log Ki” value in assay [2] is listed as -8.27.

Consider `N#Cc1ccccc1N1CCN(CCCCC23CCCc4cccc(c42)NC3=O)CC1` (stereo not given), for which the affinity in assay [1] corresponds to a Ki of 3.8 nM. Further, the “Log Ki” value in assay [2] is -6.98.

As for `O=C1Nc2cccc3c2C1(CCCCN1CCN(C2CCCCC2)CC1)CCC3` (stereo not given), the Ki in assay [1] was more than 1000 nM. Besides, the Log Ki in assay [2] is more than -6.

With `O=C1Nc2cccc3c2C1(CCCCN1CCN(c2ccccn2)CC1)CCC3` (stereo not given), the Ki in assay [1] was 1.86 nM. The “Log Ki” value in assay [2] is -7.27.

Turning to `O=C1Nc2cccc3c2C1(CCCCN1CC=C(c2ccccc2)CC1)CCC3` (stereo not given), the inhibition constant (Ki) in assay [1] is 2.14 nM; at D(2) dopamine receptor it was 105 nM; in assay [3], more than 1000 nM; in assay [4], 525 nM; in assay [5], 170 nM. The “Log Ki” value in assay [2] is on record as -7.01.

The values above are taken from ChEMBL document CHEMBL1132576, “Tetrahydrobenzindoles: selective antagonists of the 5-HT7 receptor” (J Med Chem, 1999).
